Experimental data reported in ChEMBL document CHEMBL1139252, “Inhibition of purple acid phosphatase with alpha-alkoxynaphthylmethylphosphonic acids” (Bioorg Med Chem Lett, 2009).
Active and inactive are the calls of the source. The calls are words filed in the database; no cut-off is given here.

Assays:
[1] = species on record: Sus scrofa; assay: Activity of pig PAP at pH 4.9
[2] = molecular target: T1, Fe(3+)-Zn(2+) purple acid phosphatase (Phaseolus vulgaris) (UniProt P80366); assay: Inhibition of red kidney bean PAP at pH 6.2
T1 sequence (whole entry): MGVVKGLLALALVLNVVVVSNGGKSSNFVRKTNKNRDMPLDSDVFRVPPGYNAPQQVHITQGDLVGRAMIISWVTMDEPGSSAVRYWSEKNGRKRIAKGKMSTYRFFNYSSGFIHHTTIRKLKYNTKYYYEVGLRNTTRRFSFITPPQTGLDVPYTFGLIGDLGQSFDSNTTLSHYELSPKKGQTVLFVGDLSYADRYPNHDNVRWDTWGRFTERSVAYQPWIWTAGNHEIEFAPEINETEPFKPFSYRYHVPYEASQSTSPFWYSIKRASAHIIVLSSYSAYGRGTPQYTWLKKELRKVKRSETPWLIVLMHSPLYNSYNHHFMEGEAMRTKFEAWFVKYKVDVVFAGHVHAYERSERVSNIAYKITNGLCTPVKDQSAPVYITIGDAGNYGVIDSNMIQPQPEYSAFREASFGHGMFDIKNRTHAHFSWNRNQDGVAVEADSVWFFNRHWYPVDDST
How it was run: (§1)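 Each enzyme was run at its own pH optimum: red kidney bean PAP at pH 6.2 and pig PAP at pH 4.9. IC50 values were determined experimentally. Separate inhibition constants were derived for binding to the free enzyme and to the enzyme–substrate complex.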

[3] = species on record: Sus scrofa; assay: Inhibition of pig PAP at pH 4.9; how it was run: as §1
[4] = species on record: Homo sapiens; assay: Inhibition of human PAP

Km [1] [µM]	Kic [2] [mM]	Kiuc [2] [mM]	logIC50 [2]	Kic [3] [mM]	Kiuc [3] [mM]	logIC50 [3]	Structure (SMILES)	Activity [4]
1130	0.004	0.03	-2.1	0.017	0.02	-1.7	CCCCCCCCCCOC(c1cccc2ccccc12)P(=O)(O)O (racemic)	
2650	1.47	1.43	0			-0.37	CCCCCCOC(c1cccc2ccccc12)P(=O)(O)O (racemic)	
1500	0.05	0.129	-1	0.023	0.044	-1.5	CCCCCCCCOC(c1cccc2ccccc12)P(=O)(O)O (racemic)	

Structure (SMILES)	Km [1] [µM]	Kic [2] [mM]	Kiuc [2] [mM]	logIC50 [2]	Kic [3] [mM]	Kiuc [3] [mM]	logIC50 [3]	Activity [4]
O=P(O)(O)Cc1cccc2ccccc12				> 0.845				
O=P(O)(O)C(O)c1cccc2ccccc12 (configuration not stated)				0.7				inactive
